In ChEMBL document CHEMBL1139669, “8-Fluoroimidazo[1,2-a]pyridine: synthesis, physicochemical properties and evaluation as a bioisosteric replacement for imidazo[1,2-a]pyrimidine in an allosteric modulator ligand of the GABA A receptor” (Bioorg Med Chem Lett, 2006):

Assays:
[1] = Dissociation constant, pKa of the compound; type: physicochemical
Procedure, shortened: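 pKa determined from changes in the UV chromophore during a pH titration.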

[2] = Distribution coefficient, log D at pH 7.4; type: physicochemical; conditions: octanol/water
Procedure, shortened: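 Shake-flask partitioning between octanol and pH 7.4 aqueous buffer, shaken 20 min. logD7.4 is taken as the ratio of concentrations in octanol and in buffer.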

[3] = target: T1, GABA-A receptor; alpha-3/beta-3/gamma-2 (Homo sapiens, UniProt P18507+P28472+P34903); assay: Displacement of [3H]Ro 15-1788 from human GABA-Aalpha3 receptor plus beta-3-gamma-2 expressed in mouse L(tk-) cells; type: cell-based
T1 sequence (P18507 whole entry): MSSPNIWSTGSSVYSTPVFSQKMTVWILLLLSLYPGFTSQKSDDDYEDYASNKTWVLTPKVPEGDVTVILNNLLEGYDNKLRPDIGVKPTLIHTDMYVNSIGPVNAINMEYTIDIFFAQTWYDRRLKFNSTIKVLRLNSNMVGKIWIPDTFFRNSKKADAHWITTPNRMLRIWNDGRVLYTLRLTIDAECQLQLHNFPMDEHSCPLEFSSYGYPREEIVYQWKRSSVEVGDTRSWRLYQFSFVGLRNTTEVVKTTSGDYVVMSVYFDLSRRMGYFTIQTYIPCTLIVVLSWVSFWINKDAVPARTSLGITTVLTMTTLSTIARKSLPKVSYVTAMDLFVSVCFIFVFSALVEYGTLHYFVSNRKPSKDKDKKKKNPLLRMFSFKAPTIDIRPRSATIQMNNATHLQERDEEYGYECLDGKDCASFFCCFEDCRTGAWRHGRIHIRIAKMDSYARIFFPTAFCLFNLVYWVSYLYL
T1 sequence (P28472 whole entry): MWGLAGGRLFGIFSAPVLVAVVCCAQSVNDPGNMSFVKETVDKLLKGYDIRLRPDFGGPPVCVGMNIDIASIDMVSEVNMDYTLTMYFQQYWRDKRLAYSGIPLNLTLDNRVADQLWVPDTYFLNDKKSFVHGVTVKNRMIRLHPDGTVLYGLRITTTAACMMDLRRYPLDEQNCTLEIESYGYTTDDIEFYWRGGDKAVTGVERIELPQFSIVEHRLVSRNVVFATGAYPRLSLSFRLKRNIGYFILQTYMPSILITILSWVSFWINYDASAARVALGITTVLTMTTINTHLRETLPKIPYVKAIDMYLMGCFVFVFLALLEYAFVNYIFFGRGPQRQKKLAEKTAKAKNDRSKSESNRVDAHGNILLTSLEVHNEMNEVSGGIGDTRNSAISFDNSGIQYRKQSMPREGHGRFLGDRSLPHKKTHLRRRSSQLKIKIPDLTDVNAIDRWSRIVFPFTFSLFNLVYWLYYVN
T1 sequence (P34903 whole entry): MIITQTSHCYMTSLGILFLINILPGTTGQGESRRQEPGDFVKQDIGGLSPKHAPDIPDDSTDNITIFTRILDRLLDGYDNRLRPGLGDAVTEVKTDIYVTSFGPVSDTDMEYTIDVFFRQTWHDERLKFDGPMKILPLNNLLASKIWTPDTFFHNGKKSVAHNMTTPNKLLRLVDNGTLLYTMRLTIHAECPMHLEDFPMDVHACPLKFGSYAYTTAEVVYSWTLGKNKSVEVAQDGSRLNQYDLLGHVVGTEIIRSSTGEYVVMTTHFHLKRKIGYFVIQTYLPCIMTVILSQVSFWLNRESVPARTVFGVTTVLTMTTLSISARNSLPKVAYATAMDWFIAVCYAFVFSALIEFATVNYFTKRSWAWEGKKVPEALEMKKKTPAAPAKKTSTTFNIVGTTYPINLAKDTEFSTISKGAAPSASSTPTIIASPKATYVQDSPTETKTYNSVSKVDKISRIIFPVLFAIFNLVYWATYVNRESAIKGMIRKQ
Procedure, shortened: (§1)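 Competition binding against [³H]Ro15-1788 used at twice its Kd, with human GABA-A αxβ3γ2 receptors (α1 or α3) stably expressed in mouse LTK fibroblasts. Ki was calculated by Cheng-Prusoff from the inhibition curves. Values are means of three determinations.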

[4] = target: T2, GABA-A receptor; alpha-1/beta-3/gamma-2 (Homo sapiens) (UniProt P14867+P18507+P28472); assay: Efficacy against GABA-Aalpha1 receptor plus beta3gamma2 expressed in mouse L(tk-) cells relative to chlorodiazepoxide by chlorine flux assay; type: functional, cell-based
Procedure, shortened: (§2)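 Human GABA-A αxβ3γ2 receptors (α1 or α3) stably expressed in mouse LTK fibroblasts. ³⁶Cl⁻ flux assay with drug at 1000× Ki and GABA at EC20. Efficacy expressed relative to the maximal response of the full agonist chlordiazepoxide. Means of at least 7 determinations.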

[5] = target: GABA-A receptor; alpha-3/beta-3/gamma-2 (Homo sapiens) (UniProt P18507+P28472+P34903); assay: Efficacy against GABA-Aalpha3 receptor plus beta-3-gamma-2 expressed in mouse L(tk-) cells relative to chlorodiazepoxide by chlorine flux assay; type: functional, cell-based; procedure, shortened: as §2
[6] = target: T3, GABA-A receptor; alpha-1/beta-3/gamma-2 (Homo sapiens, UniProt P14867+P18507+P28472); assay: Displacement of [3H]Ro 15-1788 from human GABA-Aalpha1 receptor plus beta-3-gamma-2 expressed in mouse L(tk-) cells; type: cell-based; procedure, shortened: as §1
T3 sequence (P14867 whole entry): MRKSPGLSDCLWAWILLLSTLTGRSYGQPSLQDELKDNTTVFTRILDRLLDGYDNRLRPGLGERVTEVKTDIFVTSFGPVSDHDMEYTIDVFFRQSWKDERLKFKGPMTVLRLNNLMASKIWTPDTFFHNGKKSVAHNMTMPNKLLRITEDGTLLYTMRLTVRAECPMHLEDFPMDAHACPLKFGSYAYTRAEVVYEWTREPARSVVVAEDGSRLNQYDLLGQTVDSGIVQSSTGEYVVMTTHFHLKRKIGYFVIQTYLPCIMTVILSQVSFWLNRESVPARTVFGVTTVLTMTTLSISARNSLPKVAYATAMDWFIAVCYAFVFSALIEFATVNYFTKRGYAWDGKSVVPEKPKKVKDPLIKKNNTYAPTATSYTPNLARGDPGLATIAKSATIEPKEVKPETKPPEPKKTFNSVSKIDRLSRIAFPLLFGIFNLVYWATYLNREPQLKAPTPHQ
T3 sequence (P18507 whole entry): T1 sequence (P18507 whole entry)
T3 sequence (P28472 whole entry): T1 sequence (P28472 whole entry)

[7] = target: T2, GABA-A receptor; alpha-1/beta-3/gamma-2 (Homo sapiens); assay: Efficacy against GABA-Aalpha1 receptor plus beta-3-gamma-2 expressed in mouse L(tk-) cells relative to chlorodiazepoxide by electrophysiology method; type: functional, cell-based
Procedure, shortened: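 Human GABA-A α1β3γ2 receptors stably expressed in mouse LTK fibroblasts. Electrophysiology measured maximum modulation of the GABA EC20 response, expressed relative to the maximal response of the full agonist chlordiazepoxide. Means of at least 5 determinations.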

Row | SMILES | pKa [1] | logD [2] | Ki [3] [nM] | Efficacy [4] [%] | Efficacy [5] [%] | Ki [6] [nM] | Efficacy [7] [%]
1 | CC(C)(O)c1ccn2ccnc2c1 | 7.2 | 0.6 |  |  |  |  | 
2 | CC(C)(O)c1ccn2c(-c3ccc(F)c(-c4ccccc4C#N)c3)cnc2c1 |  |  | 5.16 | 35 | 61 | 4.35 | 
3 | c1cnc2nccn2c1 | 4.9 | -0.2 |  |  |  |  | 
4 | CC(C)(O)c1ccn2c(-c3ccc(F)c(-c4ccccc4C#N)c3)cnc2c1F |  |  | 0.32 |  | 104 | 0.2 | 34
5 | Fc1cccn2ccnc12 | 4.9 | 0.9 |  |  |  |  | 
6 | CC(C)(O)c1ccn2ccnc2n1 | 5.4 | 0.1 |  |  |  |  | 
7 | c1ccn2ccnc2c1 | 6.9 | 0.8 |  |  |  |  | 
8 | CC(C)(O)c1ccn2c(-c3ccc(F)c(-c4ccccc4C#N)c3)cnc2n1 |  |  | 0.47 |  | 79 | 0.71 | 60
9 | CC(C)(O)c1ccn2ccnc2c1F | 5.4 | 1.1 |  |  |  |  | 
